The source made the active and inactive calls. No cut-off for these calls is given here.
How the values were obtained:
[1] = test system: HFF; assay: Cytotoxicity against HFF assessed as inhibition of cell proliferation by MTS assay; assay type: cell-based, Homo sapiens
[2] = test system: MCF-10A; assay: Cytotoxicity against human MCF-10A cells assessed as inhibition of cell proliferation by MTS assay; assay type: cell-based
[3] = test system: A-375; assay: Cytotoxicity against human A-375 cells assessed as inhibition of cell proliferation measured after 48 hrs by MTS assay; assay type: functional, cell-based; conditions: A-375, 48 h
Method in brief: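 Cells were exposed to a dose range of inhibitor for 48 h, and viability was read by MTS assay in triplicate. GI50 was taken as the concentration giving 50% growth inhibition, averaged from three independent experiments. A375 was cultured in RPMI-1640 with Glutamax. A549 and NCI-H157 were kept in RPMI-1640, and MIA PaCa-2 and U87-MG in DMEM.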

[4] = Drug metabolism in pH 7.4 phosphate buffer assessed as nitric oxide release at 100 uM measured after 2 hrs by Griess reagent based colorimetric method
Method in brief: (§1)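 Compound at 100 µM was held at room temperature in pH 7.4 phosphate buffer with 5 mM DTT and 2% DMSO for 2 or 48 h. Griess reagent was added, and after 30 min absorbance was read at 548 nm. NO release (mol NO/mol compound) was derived from a sodium nitrite calibration curve.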

[5] = Drug metabolism in pH 7.4 phosphate buffer assessed as nitric oxide release at 100 uM measured after 48 hrs by Griess reagent based colorimetric method; method in brief: as §1
[6] = target: T1, Signal transducer and activator of transcription 3 (Homo sapiens, UniProt P40763); assay: Displacement of FAM-labeled 5-GpYLPQTV-NH2 from recombinant GST-tagged STAT3 (unknown origin) preincubated for 30 mins followed by FAM-labeled 5-GpYLPQTV-NH2 addition and measured after 30 mins by fluorescence assay; conditions: time 60.0 min
Method in brief: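 GST-STAT3 (2 µM) was bound to GST beads for 1 h at 4 °C in PBS with 0.1% β-mercaptoethanol, then washed. Bead slurry was incubated with compound dilutions (2.25% DMSO, duplicate) and FAM-GpYLPQTV-NH2 peptide. Resin was washed by vacuum filtration and fluorescence read at ex 485/em 535 nm. % displacement was set against the no-compound signal; two independent experiments.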

[7] = test system: A-375; assay: Potentiation of compound II-induced cytotoxicity against human A375 cells assessed as compound II IC50 at 12.5 uM measured after 48 hrs by MTS assay (reference value: 16.2 +/- 1.6 uM); assay type: functional, cell-based; conditions: A-375, 48 h
[8] = Antiproliferative activity against human SB-590885-sensitive 451Lu cells assessed as reduction in cell viability measured after 48 hrs by MTS assay; assay type: functional
Method in brief: (§2)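 Melanoma lines were grown in RPMI-1640 with Glutamax at 37 °C and 5% CO2. The resistant 451 Lu-R and MEL 1617-R sublines were maintained with 1 µM PLX4720. Cells were incubated with vehicle or inhibitor over a dose range, and viability was read by MTS assay in triplicate.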

[9] = target: T1, Signal transducer and activator of transcription 3; assay: Inhibition of STAT3 phosphorylation at Y705 residue in human SB-590885-resistant 451Lu cells measured after 12 hrs by Western blot analysis; conditions: dose 10-25 µM
Method in brief: (§3)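 451 Lu and MEL 1617 pairs, sensitive and resistant; resistant lines maintained in RPMI with 1 µM PLX4720. Treated with 10 and 25 µM for 12 h versus DMSO. Lysates (60 µg protein, 10% SDS-PAGE) immunoblotted for Ser727- and Tyr705-phospho-STAT3, total STAT3, total PAX3, with actin.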

[10] = target: T1, Signal transducer and activator of transcription 3; assay: Inhibition of STAT3 phosphorylation at S727 residue in human SB-590885-resistant 451Lu cells measured after 12 hrs by Western blot analysis; conditions: dose 10-25 µM; method in brief: as §3
[11] = target: T1, Signal transducer and activator of transcription 3; assay: Inhibition of STAT3 phosphorylation at Y705 residue in human SB-590885-sensitive 451Lu cells measured after 12 hrs by Western blot analysis; conditions: dose 10-25 µM; method in brief: as §3
[12] = target: T1, Signal transducer and activator of transcription 3; assay: Inhibition of STAT3 phosphorylation at S727 residue in human SB-590885-sensitive 451Lu cells measured after 12 hrs by Western blot analysis; conditions: dose 10-25 µM; method in brief: as §3
[13] = target: T1, Signal transducer and activator of transcription 3; assay: Inhibition of STAT3 in human SB-590885-sensitive 451Lu cells assessed as reduction in PAX3 expression measured after 12 hrs by Western blot analysis; conditions: dose 10-25 µM; method in brief: as §3
[14] = target: T1, Signal transducer and activator of transcription 3; assay: Inhibition of STAT3 in human SB-590885-resistant 451Lu cells assessed as reduction in PAX3 expression measured after 12 hrs by Western blot analysis; conditions: dose 10-25 µM; method in brief: as §3
[15] = target: T1, Signal transducer and activator of transcription 3; assay: Inhibition of STAT3 phosphorylation at Y705 residue in human SB-590885-resistant MEL1617 cells at 10 to 25 uM measured after 12 hrs by Western blot analysis; assay type: cell-based; conditions: dose 10-25 µM; method in brief: as §3
[16] = target: T1, Signal transducer and activator of transcription 3; assay: Inhibition of STAT3 phosphorylation at S727 residue in human SB-590885-resistant MEL1617 cells at 10 to 25 uM measured after 12 hrs by Western blot analysis; assay type: cell-based; conditions: dose 10-25 µM; method in brief: as §3
[17] = target: T1, Signal transducer and activator of transcription 3; assay: Inhibition of STAT3 phosphorylation at Y705 residue in human SB-590885-sensitive MEL1617 cells at 10 to 25 uM measured after 12 hrs by Western blot analysis; assay type: cell-based; conditions: dose 10-25 µM; method in brief: as §3
[18] = target: T1, Signal transducer and activator of transcription 3; assay: Inhibition of STAT3 phosphorylation at S727 residue in human SB-590885-sensitive MEL1617 cells at 10 to 25 uM measured after 12 hrs by Western blot analysis; assay type: cell-based; conditions: dose 10-25 µM; method in brief: as §3
[19] = target: T1, Signal transducer and activator of transcription 3; assay: Inhibition of STAT3 in human SB-590885-sensitive MEL1617 cells assessed as reduction in PAX3 expression at 10 to 25 uM measured after 12 hrs by Western blot analysis; assay type: cell-based; conditions: dose 10-25 µM; method in brief: as §3
[20] = target: T1, Signal transducer and activator of transcription 3; assay: Inhibition of STAT3 in human SB-590885-resistant MEL1617 cells assessed as reduction in PAX3 expression at 10 to 25 uM measured after 12 hrs by Western blot analysis; assay type: cell-based; conditions: dose 10-25 µM; method in brief: as §3
[21] = target: T1, Signal transducer and activator of transcription 3; assay: Inhibition of STAT3 in human SB-590885-sensitive 451Lu cells assessed as reduction in STAT3 transcriptional activity measured after 12 hrs by Dual-luciferase reporter gene assay
Method in brief: (§4)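 Cells co-transfected with inducible STAT3-responsive firefly luciferase and constitutive Renilla luciferase constructs (40:1) using Lipofectamine 3000. After 48 h, dose series in DMSO vehicle applied for 12 h, followed by dual-luciferase readout. Firefly signal normalized to Renilla and compared with untreated cells. Run in triplicate; IC50 taken from dose–response curves.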

[22] = target: T1, Signal transducer and activator of transcription 3; assay: Inhibition of STAT3 in human SB-590885-resistant 451Lu cells assessed as reduction in STAT3 transcriptional activity measured after 12 hrs by Dual-luciferase reporter gene assay; method in brief: as §4
[23] = target: T1, Signal transducer and activator of transcription 3; assay: Inhibition of STAT3 in human SB-590885-sensitive MEL1617 cells assessed as reduction in STAT3 transcriptional activity measured after 12 hrs by Dual-luciferase reporter gene assay; assay type: cell-based; method in brief: as §4
[24] = target: T1, Signal transducer and activator of transcription 3; assay: Inhibition of STAT3 in human SB-590885-resistant MEL1617 cells assessed as reduction in STAT3 transcriptional activity measured after 12 hrs by Dual-luciferase reporter gene assay; assay type: cell-based; method in brief: as §4
[25] = Antiproliferative activity against human SB-590885-resistant 451Lu cells assessed as reduction in cell viability measured after 48 hrs by MTS assay; assay type: functional; conditions: Homo sapiens, 451Lu, 48 h; read-out: IC50; method in brief: as §2
[26] = Antiproliferative activity against human SB-590885-sensitive MEL1617 cells assessed as reduction in cell viability measured after 48 hrs by MTS assay; assay type: functional, cell-based; conditions: MEL1617, 48 h; method in brief: as §2
[27] = Antiproliferative activity against human SB-590885-resistant MEL1617 cells assessed as reduction in cell viability measured after 48 hrs by MTS assay; assay type: functional, cell-based; conditions: Homo sapiens, MEL1617, 48 h; read-out: IC50; method in brief: as §2

T1 sequence (P40763 whole entry): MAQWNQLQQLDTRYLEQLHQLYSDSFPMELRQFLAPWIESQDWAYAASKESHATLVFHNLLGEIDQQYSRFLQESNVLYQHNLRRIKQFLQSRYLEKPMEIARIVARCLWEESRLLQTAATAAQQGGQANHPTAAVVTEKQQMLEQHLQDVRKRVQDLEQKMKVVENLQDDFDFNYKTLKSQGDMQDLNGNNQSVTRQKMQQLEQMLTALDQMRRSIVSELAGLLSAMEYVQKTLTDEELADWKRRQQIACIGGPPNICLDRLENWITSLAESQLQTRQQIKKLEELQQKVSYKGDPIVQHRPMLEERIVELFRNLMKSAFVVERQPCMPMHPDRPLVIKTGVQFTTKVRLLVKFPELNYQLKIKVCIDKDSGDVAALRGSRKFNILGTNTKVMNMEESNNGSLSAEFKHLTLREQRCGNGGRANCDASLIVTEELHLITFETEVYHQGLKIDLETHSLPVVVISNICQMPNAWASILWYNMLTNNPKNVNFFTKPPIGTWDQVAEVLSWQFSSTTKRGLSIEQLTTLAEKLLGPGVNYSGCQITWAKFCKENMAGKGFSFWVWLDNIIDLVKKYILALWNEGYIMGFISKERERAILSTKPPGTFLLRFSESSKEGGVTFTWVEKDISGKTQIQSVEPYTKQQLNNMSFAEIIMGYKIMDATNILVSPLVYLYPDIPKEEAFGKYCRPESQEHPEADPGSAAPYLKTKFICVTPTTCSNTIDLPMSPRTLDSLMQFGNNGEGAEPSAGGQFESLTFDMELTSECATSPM

| SMILES | IC50 [3] | Drug metabolism [4] | Drug metabolism [5] | inhibition [9] | inhibition [10] | inhibition [11] | inhibition [12] | inhibition [13] | inhibition [14] | inhibition [15] | inhibition [16] | inhibition [17] | inhibition [18] | inhibition [19] | inhibition [20] | further results |
| --- | --- | --- | --- | --- | --- | --- | --- | --- | --- | --- | --- | --- | --- | --- | --- | --- |
| COc1ccc2nc(-c3ccc(Cl)cc3)cc(-c3nnc(SCC(=O)Nc4ccc(/C(C)=N\O)cc4)n3-c3ccccc3)c2c1 | > 100 µM | 15% | 30% | inactive | inactive | inactive | inactive | inactive | inactive | inactive | inactive | inactive | inactive | inactive | inactive | IC50 ([1]; hff): Not Active; IC50 ([2]; mcf-10a): Not Active; inhibition [6]: inactive; IC50 [7]: 6.8 µM; IC50 [8]: > 50 µM; IC50 [21]: 54 µM; IC50 [22]: 40.5 µM; IC50 [23]: 75 µM; IC50 [24]: 35.2 µM; IC50 [25]: > 50 µM; IC50 [26]: > 50 µM; IC50 [27]: > 50 µM |
| COc1ccc(-c2cc(-c3nnc(SCC(=O)Nc4ccc(/C(C)=N\O)cc4)n3-c3ccccc3)c3cc(OC)ccc3n2)cc1 | – | 15% | 30% | inactive | inactive | inactive | inactive | inactive | inactive | inactive | inactive | inactive | inactive | inactive | inactive | – |
| O=C(Nc1nnc(-c2ccco2)o1)c1cc(-c2ccccc2)nc2ccccc12 | 16.2 µM | – | – | – | – | – | – | – | – | – | – | – | – | – | – | IC50 ([1]; Homo sapiens, HFF, read-out: IC50): 72.2 µM; IC50 ([2]; Homo sapiens, MCF-10A, read-out: IC50): 33.4 µM |

— ChEMBL document CHEMBL4715843, “NO-releasing STAT3 inhibitors suppress BRAF-mutant melanoma growth” (Eur J Med Chem, 2020)
